{
  "source": "ChEMBL document CHEMBL1142067",
  "about": "“Antiparasitic drug nitazoxanide inhibits the pyruvate oxidoreductases of Helicobacter pylori, selected anaerobic bacteria and parasites, and Campylobacter jejuni” (Antimicrob Agents Chemother, 2007)",
  "key": {"Entamoeba histolytica [1]": {"test_system": "Entamoeba histolytica", "assay": "Activity of PFOR in Entamoeba histolytica at anaerobic condition", "method_in_brief": "(§1)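 Cell-free extracts, high-speed supernatant after sonication (parasites: sonication or glass homogenizer). PFOR assayed anaerobically at 25°C in 100 mM potassium phosphate pH 7.4 with 10 mM pyruvate, 0.18 mM CoA, 1 mM MgCl2 and 5 µM TPP. Acceptor was 5 mM benzyl viologen (546 nm) or NTZ (decrease at 418 nm). Enzyme added last. Triplicate means, per mg Bradford protein.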"}, "[2]": {"assay": "Inhibition of PFOR Trichomonas vaginalis", "method_in_brief": "(§2)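 PFOR in extracts or partly purified enzyme, standard anaerobic assay at 25°C with excess benzyl viologen (5 mM). Initial velocities of BV reduction at 546 nm measured at each NTZ level (0 to 264 µM). Plotted as 1/V against inhibitor concentration to derive Ki. Triplicate.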"}, "Entamoeba histolytica [3]": {"test_system": "Entamoeba histolytica", "assay": "Inhibition of Entamoeba histolytica PFOR cloned in Escherichia coli assessed as [14C]pyruvate decarboxylation by BV assay"}, "Helicobacter pylori": {"test_system": "Helicobacter pylori", "assay": "Activity of PFOR in Helicobacter pylori at anaerobic condition", "method_in_brief": "as §1"}, "[4]": {"assay": "Inhibition of PFOR Helicobacter pylori", "method_in_brief": "as §2"}, "[5]": {"biological_target": "T1, Pyruvate-flavodoxin oxidoreductase (Campylobacter jejuni subsp. jejuni) (UniProt Q0P8E1)", "T1 sequence (whole entry)": "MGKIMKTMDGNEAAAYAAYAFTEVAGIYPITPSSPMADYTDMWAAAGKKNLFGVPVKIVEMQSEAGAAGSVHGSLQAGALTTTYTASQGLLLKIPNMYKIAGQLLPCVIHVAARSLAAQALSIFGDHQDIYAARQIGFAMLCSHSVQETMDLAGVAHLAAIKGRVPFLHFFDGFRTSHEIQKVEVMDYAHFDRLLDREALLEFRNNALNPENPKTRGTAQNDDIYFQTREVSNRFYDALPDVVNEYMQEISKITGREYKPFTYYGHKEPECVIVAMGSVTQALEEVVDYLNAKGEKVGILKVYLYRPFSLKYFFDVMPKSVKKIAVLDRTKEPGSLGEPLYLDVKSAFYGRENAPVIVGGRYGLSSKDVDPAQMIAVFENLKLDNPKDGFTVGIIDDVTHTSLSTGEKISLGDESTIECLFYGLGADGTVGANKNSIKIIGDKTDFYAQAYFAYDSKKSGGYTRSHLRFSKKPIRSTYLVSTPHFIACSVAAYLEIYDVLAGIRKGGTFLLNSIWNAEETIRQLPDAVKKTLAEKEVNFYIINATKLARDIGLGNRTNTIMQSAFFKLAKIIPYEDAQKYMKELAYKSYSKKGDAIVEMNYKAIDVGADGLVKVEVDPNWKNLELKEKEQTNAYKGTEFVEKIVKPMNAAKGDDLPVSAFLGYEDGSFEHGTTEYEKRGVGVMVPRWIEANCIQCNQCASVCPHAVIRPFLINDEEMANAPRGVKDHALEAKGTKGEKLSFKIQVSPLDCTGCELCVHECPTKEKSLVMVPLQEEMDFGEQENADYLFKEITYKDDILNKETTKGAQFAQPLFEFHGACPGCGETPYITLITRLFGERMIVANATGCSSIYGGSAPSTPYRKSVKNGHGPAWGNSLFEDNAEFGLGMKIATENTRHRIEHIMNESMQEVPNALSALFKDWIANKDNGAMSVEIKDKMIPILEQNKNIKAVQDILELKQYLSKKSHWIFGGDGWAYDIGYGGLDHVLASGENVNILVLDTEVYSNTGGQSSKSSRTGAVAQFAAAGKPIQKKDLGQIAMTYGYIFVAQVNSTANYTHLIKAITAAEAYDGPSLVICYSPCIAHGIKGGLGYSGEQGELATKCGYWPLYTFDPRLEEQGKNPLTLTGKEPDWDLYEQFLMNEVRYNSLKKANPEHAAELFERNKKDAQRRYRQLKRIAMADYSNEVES", "assay": "Activity of PFOR in Campylobacter jejuni at anaerobic condition", "method_in_brief": "as §1"}, "Giardia duodenalis": {"test_system": "Giardia duodenalis", "assay": "Activity of PFOR in Giardia intestinalis at anaerobic condition", "method_in_brief": "as §1"}, "Escherichia coli [6]": {"test_system": "Escherichia coli", "assay": "Growth inhibition of Escherichia coli CC104 expressing rdxA gene after 16 hrs", "assay_type": "functional", "method_in_brief": "(§3)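 E. coli CC104 carrying pGS950 (H. pylori rdxA) or empty pBSK, grown in 2% glucose MinA liquid medium with drug at 0, 5, 10 or 15 µg/ml. Turbidity at 660 nm read at 16 h in triplicate and expressed as a percentage of the no-drug control.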"}, "Escherichia coli [7]": {"test_system": "Escherichia coli", "assay": "Growth inhibition of Escherichia coli", "assay_type": "functional"}, "[8]": {"biological_target": "T2, Pyruvate-flavodoxin oxidoreductase (Clostridium perfringens (strain SM101 / Type A)) (UniProt Q0SRB6)", "T2 sequence (whole entry)": "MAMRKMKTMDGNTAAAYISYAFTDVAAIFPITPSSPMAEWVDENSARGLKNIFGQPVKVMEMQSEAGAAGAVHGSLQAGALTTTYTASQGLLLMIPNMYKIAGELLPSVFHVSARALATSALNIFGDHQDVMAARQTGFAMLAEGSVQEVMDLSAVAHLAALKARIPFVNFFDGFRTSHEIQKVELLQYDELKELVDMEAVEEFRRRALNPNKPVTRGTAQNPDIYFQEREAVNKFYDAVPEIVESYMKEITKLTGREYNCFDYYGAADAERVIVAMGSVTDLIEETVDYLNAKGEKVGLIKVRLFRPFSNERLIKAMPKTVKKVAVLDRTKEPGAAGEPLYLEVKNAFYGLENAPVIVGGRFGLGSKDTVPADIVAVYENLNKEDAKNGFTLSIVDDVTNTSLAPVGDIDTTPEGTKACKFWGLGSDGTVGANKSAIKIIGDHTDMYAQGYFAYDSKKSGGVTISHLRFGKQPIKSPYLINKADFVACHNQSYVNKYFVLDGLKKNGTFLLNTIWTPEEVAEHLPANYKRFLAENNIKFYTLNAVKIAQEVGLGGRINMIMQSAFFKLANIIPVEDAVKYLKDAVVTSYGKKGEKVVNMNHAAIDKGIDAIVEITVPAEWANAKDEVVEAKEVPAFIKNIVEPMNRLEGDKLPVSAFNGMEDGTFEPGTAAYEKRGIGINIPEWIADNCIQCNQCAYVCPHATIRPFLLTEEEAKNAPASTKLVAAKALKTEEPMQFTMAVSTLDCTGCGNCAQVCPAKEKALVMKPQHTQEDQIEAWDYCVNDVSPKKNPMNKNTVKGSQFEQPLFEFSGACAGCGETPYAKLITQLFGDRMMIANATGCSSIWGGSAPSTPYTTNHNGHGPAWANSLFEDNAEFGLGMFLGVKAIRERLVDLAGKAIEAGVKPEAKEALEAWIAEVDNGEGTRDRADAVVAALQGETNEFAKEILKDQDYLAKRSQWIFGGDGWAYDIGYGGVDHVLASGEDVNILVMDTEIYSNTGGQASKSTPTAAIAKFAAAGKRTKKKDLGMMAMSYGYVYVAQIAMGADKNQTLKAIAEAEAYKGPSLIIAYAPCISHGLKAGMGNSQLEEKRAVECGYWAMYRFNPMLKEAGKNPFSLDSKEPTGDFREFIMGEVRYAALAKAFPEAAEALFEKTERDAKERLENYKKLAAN", "assay": "Activity of PFOR in Clostridium perfringens at anaerobic condition", "method_in_brief": "as §1"}, "Clostridioides difficile": {"test_system": "Clostridioides difficile", "assay": "Activity of PFOR in Clostridium difficile at anaerobic condition", "method_in_brief": "as §1"}, "Escherichia coli [9]": {"test_system": "Escherichia coli", "assay": "Inhibition of Escherichia coli JVQ2 PDH at 20 uM"}, "[10]": {"biological_target": "T3, Pyruvate-flavodoxin oxidoreductase (Campylobacter jejuni subsp. jejuni, UniProt Q0P8E1)", "T3 sequence (Q0P8E1 whole entry)": "T1 sequence (whole entry)", "assay": "Inhibition of PFOR Campylobacter jejuni", "method_in_brief": "as §2"}, "Escherichia coli [11]": {"test_system": "Escherichia coli", "assay": "Growth inhibition of Escherichia coli pBSK after 16 hrs", "assay_type": "functional", "method_in_brief": "as §3"}, "[12]": {"assay": "Inhibition of PFOR Entamoeba histolytica", "method_in_brief": "as §2"}, "Escherichia coli [13]": {"test_system": "Escherichia coli", "assay": "Growth inhibition of Escherichia coli CC104 expressing rdxA after 16 hrs relative to Escherichia coli with pBSK", "assay_type": "functional, organism-based", "method_in_brief": "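E. coli CC104 carrying pGS950 (expresses H. pylori rdxA) or empty pBSK was grown in 2% glucose minimal (MinA) liquid medium with drug at 0, 5, 10 or 15 µg/ml. Turbidity at 660 nm was read at 16 h in triplicate cultures, normalized to the no-drug control, and expressed as percent growth inhibition (mean and standard deviation).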"}, "Trichomonas vaginalis": {"test_system": "Trichomonas vaginalis", "assay": "Activity of PFOR in Trichomonas vaginalis at anaerobic condition", "method_in_brief": "as §1"}},
  "note": "Activity calls are given as the source filed them. No cut-off for these calls is given here.",
  "data": [
    {"compound": "CC(=O)Oc1ccccc1C(=O)Nc1ncc([N+](=O)[O-])s1", "note": "[NITAZOXANIDE]", "values": [
      {"measurement": "Activity", "setting": "Entamoeba histolytica [1]", "value": 19, "unit": "nmol/mg/min"},
      {"measurement": "Ki", "setting": "[2]", "value": 2.2, "unit": "µM"},
      {"measurement": "Activity", "setting": "Entamoeba histolytica [3]", "value": "Active"},
      {"measurement": "Activity", "setting": "Helicobacter pylori", "value": 8.5, "unit": "nmol/mg/min"},
      {"measurement": "Ki", "setting": "[4]", "value": 4.5, "unit": "µM"},
      {"measurement": "Activity", "setting": "[5]", "value": 20, "unit": "nmol/mg/min"},
      {"measurement": "Activity", "setting": "Giardia duodenalis", "value": 41.5, "unit": "nmol/mg/min"},
      {"measurement": "Km", "setting": "Giardia duodenalis", "value": 44, "unit": "µM"},
      {"measurement": "Inhibition", "setting": "Escherichia coli [6]", "value": 35, "unit": "%"},
      {"measurement": "MIC", "setting": "Escherichia coli [7]", "value": "> 32", "unit": "mg/L"},
      {"measurement": "Activity", "setting": "[8]", "value": 56.5, "unit": "nmol/mg/min"},
      {"measurement": "Activity", "setting": "Clostridioides difficile", "value": 18.8, "unit": "nmol/mg/min"},
      {"measurement": "inhibition", "setting": "Escherichia coli [9]", "value": 22, "unit": "%"},
      {"measurement": "Ki", "setting": "[10]", "value": 10.5, "unit": "µM"},
      {"measurement": "Inhibition", "setting": "Escherichia coli [11]", "value": 35, "unit": "%"},
      {"measurement": "Ki", "setting": "[12]", "value": 10, "unit": "µM"}
    ]},
    {"compound": "Cc1ncc([N+](=O)[O-])n1CCO", "values": [
      {"measurement": "Activity", "setting": "Escherichia coli [13]", "value": "Active"}
    ]},
    {"compound": "c1ccc(C[n+]2ccc(-c3cc[n+](Cc4ccccc4)cc3)cc2)cc1", "values": [
      {"measurement": "Activity", "setting": "Entamoeba histolytica [1]", "value": 742, "unit": "nmol/mg/min"},
      {"measurement": "Activity", "setting": "Helicobacter pylori", "value": 127, "unit": "nmol/mg/min"},
      {"measurement": "Activity", "setting": "[5]", "value": 115, "unit": "nmol/mg/min"},
      {"measurement": "Activity", "setting": "Giardia duodenalis", "value": 62.5, "unit": "nmol/mg/min"},
      {"measurement": "Activity", "setting": "Trichomonas vaginalis", "value": 52.5, "unit": "nmol/mg/min"},
      {"measurement": "Activity", "setting": "[8]", "value": 225, "unit": "nmol/mg/min"},
      {"measurement": "Activity", "setting": "Clostridioides difficile", "value": 106, "unit": "nmol/mg/min"}
    ]}
  ]
}
